Data set [1] deals with primary human lymphocytes. To be noted: primary human lymphocytes in vitro; cited from earlier work.
Data set [2] deals with mouse model of multiple sclerosis. To be noted: oral application; cited from earlier work.
Data set [3] deals with activated human PBMC / T lymphocytes. Description: Apoptosis and necrosis by annexin V and propidium iodide staining. The class given is cell-based. To be noted: cyclotides, annexin V-FITC/PI, n = 3. A digest of the protocol:
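Donor PBMC (2 × 10^5) in RPMI 1640 with 10% heat-inactivated FBS and 2 mM L-glutamine at 37 °C, 5% CO2. Activated with anti-CD3 (HIT3) and anti-CD28 (28.6), 100 ng/mL each, then exposed to test compound. Annexin V-FITC/PI double staining by flow cytometry, normalised to the stimulated control. Camptothecin was the apoptosis control and Triton X-100 (0.5%) the necrosis control. Mean ± SD, n = 3, ANOVA/Dunnett.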

In a further data set the test system is CD107a on CD8+ T cells. Description: CD8+ T cell degranulation. The class given is cell-based, human. To be noted: cyclotides; activated PBMC 24 h, PMA/ionomycin 4 h, MFI of CD107a, n = 3. A digest of the protocol: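 Anti-CD3/anti-CD28 (100 ng/mL each) activated PBMC (2 × 10^5) were treated with test compound, CsA (4.16 μM) or camptothecin (300 μM) for 24 h. They were then restimulated with PMA (50 ng/mL) and ionomycin (500 ng/mL) for 4 h. Staining used CD107a-PE with GolgiStop, read by flow cytometry. CD107a MFI is expressed relative to the stimulated control. n = 3.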

Data set [4] has as its system activated human primary T cells (PBMC). The data set is described as follows: Cell division tracking using CFSE. The data set is classed as cell-based. The following applies: cyclotides, anti-CD3/anti-CD28 stimulated human PBMC, 72 h, n = 3. In short, it runs like this: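 PBMC at 5 × 10^6 cells/mL in PBS were labelled with CFSE (5 mM stock diluted 1/1000) for 10 min at 37 °C, and labelling was stopped by washing in complete medium. Cells (2 × 10^5) were activated with anti-CD3/anti-CD28 (100 ng/mL each) and cultured 72 h with test compound or CsA 4.16 μM. Proliferating cells were read by flow cytometry and normalised to the stimulated control. Mean ± SD, n = 3.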

Data set [5] deals with activated human PBMC / T lymphocytes. Description: Cell cycle progression by DNA content. The class given is cell-based. To be noted: cyclotides, 72 h, PI staining, n = 3. A digest of the protocol:
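PBMC were activated with anti-CD3/anti-CD28 (100 ng/mL each) and incubated 72 h with test compound or CsA. Cells were washed, fixed and permeabilised in 70% ice-cold ethanol, then stained with PI plus RNase. Flow cytometry gave the share of living lymphocytes in each cell-cycle phase, reported as mean of three independent experiments.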

In another data set the test system is CD25 on T lymphocytes. The data set is described as follows: CD25 activation marker detection. The class given is cell-based, human. The following applies: cyclotides; activated PBMC, 24 h, n = 3. In short, it runs like this: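 PBMC (2 × 10^5) were stimulated with anti-CD3/anti-CD28 mAbs (100 ng/mL each) and exposed to test compound for 24 h. Controls were CsA 4.16 μM and camptothecin 300 μM. Stained with anti-CD25-PE plus anti-CD4-APC and read by flow cytometry. Result is the percentage of CD4+ and CD4− T cells expressing CD25, relative to the untreated stimulated control. n = 3, ANOVA/Dunnett.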

For “T20K (GLPVCGETCVGGTCNTPGCKCSWPVCTRN; not fully specified; Kalata-B1 cyclic backbone; UniProt P56254 89-117, looked up, variant T20K)”, the “effect on T cell proliferation” value in data set [1] is given as “inhibition of T cell proliferation”. Besides, in data set [2], the clinical scores entry is “significant delay and reductions in clinical scores”.

Consider “c-CGESCVFIPCFSSVIGCSCKNKVCYRNGVIP (bicyclic or more) [caripe 12]”, for which, in data set [3], the “concentration with significant increase in the number of apoptotic cells” value (“concentration with significant increase” below) is 30 µM. For the same substance, the “concentration with significant rise in degranulation levels (CD107a)” value (“concentration with significant rise” for short) with CD107a on CD8+ T cells is listed as 3 µM. Also, in data set [4], the “concentration with significant reduction in T cell proliferation” value amounted to 30 µM. Further, in data set [5], the “concentration with significant reduction in the number of cells in the G2-phase” value was 30 µM.

As for “c-CGESCVFIPCFSTVIGCSCKNKVCYRNGVIP (bicyclic or more) [caripe 10]”, the “concentration with significant increase” value in data set [3] was determined as 10 µM. Besides, the “concentration with significant reduction in CD107a levels” value in the data set on CD107a on CD8+ T cells is given as 10 µM. Also, in data set [4], the “concentration with significant reduction in T cell proliferation” value is recorded as 10 µM. For the same substance, the “concentration with significant reduction of CD25 expression” value in the data set with CD25 on T lymphocytes stood at 10 µM. Also, the “concentration with significant reduction in the number of cells in the G2-phase” value in data set [5] was determined as 10 µM.

Turning to “c-CGESCVFIPCFTSVFGCSCKDKVCYRNGIP (bicyclic or more) [caripe 13]”, in data set [3], the “concentration with significant induction of necrosis” value turned out to be 30 µM. Moreover, the “concentration with significant reduction in T cell proliferation” value in data set [4] was 30 µM.

On to “c-CGESCVFIPCISTVIGCSCKKKVCYRNGVIP (bicyclic or more) [caripe 11]”, for which, in data set [3], the “concentration with significant increase” value was 10 µM. Besides, the “concentration with significant rise” value with CD107a on CD8+ T cells amounted to 3 µM. Also, in data set [4], the “concentration with significant reduction in T cell proliferation” value is given as 30 µM. Moreover, in data set [5], the “concentration with significant reduction in the number of cells in the G2-phase” value came out at 30 µM.

With “c-CGESCVFIPCITAAIGCSCKKKVCYRNGVIP (bicyclic or more) [caripe 8]”, in data set [3], the “concentration with significant induction of necrosis” value is listed as 10 µM. In the data set with CD107a on CD8+ T cells, the “concentration with significant reduction in CD107a levels” value is given as 10 µM and the “concentration with significant rise” value was determined as 3 µM. For the same substance, the “concentration with significant reduction in T cell proliferation” value in data set [4] is on record as 10 µM. Also, the “concentration with significant reduction of CD25 expression” value with CD25 on T lymphocytes came out at 10 µM. Also, the “concentration with significant reduction in the number of cells in the G2-phase” value in data set [5] is on record as 30 µM.

Regarding “cyclo-CGESCVFIPCTVTALLGCSCKNKVCYRNGIP (bicyclic or more) [caripe 7]”, the “concentration with significant induction of necrosis” value in data set [3] is given as 3 µM. In addition, the “concentration with significant reduction in CD107a levels” value in the data set on CD107a on CD8+ T cells worked out at 10 µM. Moreover, the “concentration with significant reduction in T cell proliferation” value in data set [4] amounted to 10 µM. Moreover, the “concentration with significant reduction of CD25 expression” value with CD25 on T lymphocytes was 10 µM. The “concentration with significant reduction in the number of cells in the G2-phase” value in data set [5] amounted to 10 µM.
